According to PubChem BioAssay AID1217 (Sanford-Burnham Center for Chemical Genomics, 2008):
The whole screen tested about 190,000 compounds, of which about 1,300 (0.68%) were called active. This is one part of a sample in which actives are shown more often than they occur. Unmarked numbers belong to inactive results.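 Rule for the calls: active = primary screen inhibition at 20 µM above a set limit (cut at about 50% in these data); inactive = the rest.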

These compounds were tested on diaphorase (Clostridium kluyveri) (assay: diaphorase inhibitors and chemical oxidizers, primary screen, counter-screen for diaphorase-coupled primary assays, biochemical, uHTS, resorufin fluorescence (AID 1217;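 note: plate controls were DMSO with full reaction for no effect and wells lacking NADH for full effect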)). Conditions: diaphorase resazurin-to-resorufin fluorescence, NADH, 16 min; at 20 µM; active compounds read high; bacterial (C. kluyveri) enzyme, not human.
Method in brief: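 controls = No-NADH positive control and DMSO neutral control | system = Clostridium kluyveri diaphorase enzyme | timing = reaction incubation of 16 min at room temperature | signal = resorufin fluorescence 544/590 nm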

SMILES	inhibition
Cc1cc(OCC(=O)NC2CCN(C)CC2)ccc1[N+](=O)[O-]	3.6%
COc1ccc2c(c1)C(C)=CC(C)(C)N2C(=O)Nc1ccccc1	74.3% (active)
CC(=O)C1=C(O)C(=O)N(c2cccnc2)C1c1ccc([N+](=O)[O-])cc1 (configuration not stated)	9.5%
O=C(NCc1ccccn1)c1ccc2nc(-c3ccco3)c(-c3ccco3)nc2c1	51% (active)
Cc1cccc(C2c3[nH]c4ccccc4c3CCN2C(=O)c2cc(-c3cccn3C)n[nH]2)n1 (configuration not stated)	37%
Oc1c(C=Nc2cccc3nsnc23)ccc2ccccc12	62.8% (active)
CCOc1ccc(-c2n[nH]c(=S)n2/N=C/c2cc3c(cc2[N+](=O)[O-])OCO3)cc1	41.6%
CCOc1ccc2[nH]c(=O)c(C(c3nnnn3CCOC)N3CCOCC3)cc2c1 (configuration not stated)	5.8%
COc1ccc(NC(=O)Nc2ccc3nsnc3c2)cc1	15.1%
Cc1cc(C)cc(NC(=O)Cn2cnc3c(nnn3Cc3ccc(F)cc3)c2=O)c1	1.8%
FC(F)(F)c1cccc(N/N=C/c2ccccc2)c1	23.2%
Cc1cccc(NC(=S)NCCc2ccc(F)cc2)c1C	1.1%
CC(=O)n1cc([C@@H]2C=C(C(=O)N3CCN(Cc4ccc5c(c4)OCO5)CC3)O[C@H](OCc3ccc(CO)cc3)C2)c2ccccc21	53.6% (active)
S=c1[nH]nc(-c2cccs2)n1/N=C/c1cccs1	51.3% (active)
Cc1nn(C)cc1C(=O)Nc1ccccc1Br	13.9%
COc1ccc(C(=O)Nc2cccnc2)cc1C(=O)Nc1cccnc1	-17.7%

SMILES	inhibition
Cc1cc(C)c2c(-n3cccc3)c(NC(=O)OCc3ccccc3)sc2n1	18.4%
CCn1cc(C(=O)NCC2COc3ccccc3O2)c2cc(OC)c(OC)cc2c1=O (configuration not stated)	7.1%
Cc1cc(C)n(CC(=O)Nc2ccc([N+](=O)[O-])cc2)n1	19.4%
COc1ccc(CN2CCC(c3nc4ccc(Cl)cc4[nH]3)CC2)cc1	2.5%
CN1C(=O)C(CC(=O)Nc2ccccc2)S/C1=N/c1nccs1 (configuration not stated)	-11.3%
CCN(CC)c1ccc2oc(=O)c(C)nc2c1	62.3% (active)
C/C(=N\N1CCN(Cc2ccc(C)cc2)CC1)c1ccco1	3.3%
COc1ccc(-c2csc(Nc3ccccn3)n2)cc1	10.1%
COC(=O)/C=C\C(=O)Nc1cccc([N+](=O)[O-])c1	-5.8%
Cc1ccc(N(C(=O)Cc2cccs2)C2C=CS(=O)(=O)C2)cc1Cl (configuration not stated)	12.1%
CC(C)(C)c1csc(NC2=NS(=O)(=O)c3ccccc32)n1	15.4%
COC(=O)c1ccc(OCC(=O)NC(C)(C)C)cc1	-15.5%
COC(=O)c1ccc(/C=N\n2c(C)nnc2C)cc1	-6.4%
Clc1ccccc1CSc1nnc(-c2ccco2)c(-c2ccco2)n1	46.2%
Cn1cnnc1SCc1nnc(-c2ccccc2Br)o1	4.8%
CN(CC#CCC(c1ccccc1)c1ccccc1)C(C)(C)C	17.9%
